Drawing on ChEMBL document CHEMBL1128400, “Synthesis of some 2-aryl-1,2,4-triazolo[1,5-c][1,3]benzoxazin-5-ones as tools to define the essential pharmacophoric descriptors of a benzodiazepine receptor ligand” (J Med Chem, 1995), this text covers Ki, GR and inhibition for 22 compounds.

Test [1] is described as follows: Binding affinity at bovine Benzodiazepine receptor by [3H]flunitrazepam displacement. The procedure, abridged:
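[3H]flunitrazepam displacement; IC50 from log-probit plots, converted to Ki. Run for compounds giving enough inhibition in a 10 μM screen.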

For test [2], the target named is T1, GABA-A receptor; anion channel (Bos taurus) (UniProt P10063+P08220+P20237+P08219+P10064+P22300). The test is described as follows: GABA ratio (where GABA ratio = IC50 (compound) / IC50 (compound + 10 uM GABA)). The test is classed as protein-complex assay. The procedure, abridged: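 Ratio of IC50 for [3H]flunitrazepam displacement measured without GABA to IC50 measured with 10 μM GABA. Used as a rough in vitro gauge of intrinsic activity. Five independent experiments.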

Test [3] has as its target T1, GABA-A receptor; anion channel (Bos taurus). The test is described as follows: inhibition of [3H]flunitrazepam binding to GABA-A benzodiazepine receptor of bovine brain membranes. The test is classed as cell membranes. Particulars: concentration not given here.
Test [4] shares this target. The test is described as follows: Percentage inhibition of [3H]flunitrazepam binding to GABA-A benzodiazepine receptor of bovine brain membranes. The test is classed as cell membranes. Particulars: concentration not given here. The essentials:
(§1)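 Percent inhibition of [3H]flunitrazepam binding, with test compound at 10 μM. Ethanol used as solvent in one case.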

Test [5] shares this target. The test can be described thus: Inhibition of [3H]flunitrazepam binding to GABA-A benzodiazepine receptor of bovine brain membranes at 10e-5 M. The test is classed as cell membranes. The essentials: as §1

pKi: −log10 of the molar value.

Broadly, the pKi is −log10 of the Ki, conventionally taken in molar units. High values mean a low Ki, low ones a high Ki. One may read the inhibition as the drop in the measured response relative to a control, in per cent. Low readings indicate a response near the control, high ones a response far below the control.

Turning to `O=c1oc2ccc(Cl)cc2c2nc(-c3ccccc3)nn12`, in test [1], the pKi is 6.25. Besides, the GR in test [2] was 0.78. In test [3], `O=c1oc2ccc(Cl)cc2c2nc(-c3ccc(Cl)cc3)nn12` came in with an inhibition of 3%. `O=c1oc2ccccc2c2nc(-c3ccccc3)nn12` showed a negative-log Ki (pKi) in test [1] of 6.88. Further, in test [2], the GR came to 0.98.

Regarding `O=c1oc2ccccc2c2nc(-c3ccc(Cl)cc3)nn12`, the inhibition in test [4] came to 0%. In test [1], `O=c1oc2ccccc2c2nc(-c3ccco3)nn12` had a pKi of 7.55. For the same compound, in test [2], the GR came out at 0.84. `COc1ccc(-c2nc3c4cc(Cl)ccc4oc(=O)n3n2)cc1`: the pKi in test [1] was 7.14. Also, in test [2], the GR was found to be 0.5.

On to `O=c1oc2ccc(Cl)cc2c2nc(-c3cccs3)nn12`, for which, in test [1], the pKi was 7.00. For the same compound, in test [2], the GR was determined as 0.8. As to `O=c1oc2ccc(Cl)cc2c2nc(-c3ccco3)nn12`, the negative logarithm of the Ki (pKi) in test [1] is 7.21. Moreover, the GR in test [2] came out at 0.9. In the same order, the values of `O=c1oc2ccc(Cl)cc2c2nc(-c3c(F)cccc3F)nn12` are 7.37 and 0.76. The matching figures for `CCOC(=O)c1nc2c3ccccc3oc(=O)n2n1`: 6.92 and 0.81.

In turn, `O=c1oc2ccc(Cl)cc2c2nc(-c3cccc(F)c3F)nn12` had a pKi in test [1] of 7.93. Moreover, in test [2], the GR stood at 1.11. On to `O=c1oc2cc(Cl)ccc2c2nc(-c3ccccc3F)nn12`, for which the inhibition in test [3] turned out to be 47%. For the compound `O=c1oc2ccc(Cl)cc2c2nc(-c3ccsc3)nn12`, the negative logarithm of the Ki (pKi) in test [1] was 6.68. In test [2], the GR came out at 1.02. For the compound `O=c1oc2ccc(Cl)cc2c2nc(-c3ccccc3F)nn12`, the pKi in test [1] was 8.28. Also, in test [2], the GR turned out to be 0.9. In the same order, the values of `O=c1oc2ccc(Cl)cc2c2nc(-c3ccoc3)nn12` are 6.98 and 0.8. `O=c1oc2ccccc2c2nc(-c3ccccc3F)nn12` showed a negative logarithm of the Ki (pKi) in test [1] of 7.82. In addition, the GR in test [2] was 0.95. `COc1ccc2c(c1)oc(=O)n1nc(-c3ccccc3F)nc21` displayed an inhibition in test [5] of 45%. The compound `COc1ccc2oc(=O)n3nc(-c4ccccc4F)nc3c2c1` gave a pKi in test [1] of 7.36. In test [2], the GR stood at 1.13. In the same order, the values of `O=c1oc2ccccc2c2nc(-c3cccs3)nn12` are 7.49 and 0.98. The matching figures for `CCOC(=O)c1nc2c3cc(Cl)ccc3oc(=O)n2n1`: 6.90 and 1.2. The compound `COc1ccc(-c2nc3c4ccccc4oc(=O)n3n2)cc1` showed a negative-log Ki (pKi) in test [1] of 6.52. The GR in test [2] turned out to be 1.31.

In turn, `Cc1ccc2oc(=O)n3nc(-c4ccccc4F)nc3c2c1` showed a negative-log Ki (pKi) in test [1] of 7.35. For the same compound, the GR in test [2] amounted to 0.84.
